In ChEMBL document CHEMBL5120856, “New salicylic acid derivatives, double inhibitors of glycolate oxidase and lactate dehydrogenase, as effective agents decreasing oxalate production” (Eur J Med Chem, 2022):
Active and inactive are the calls of the source. The rule behind the calls is not given here.

Assays:
Hepatocyte [1] = assay: Inhibition of GO/LDHA in hyperoxaluric-primary hepatocyte isolated from Hoga1-knockdown PH3 C57BL/6 mouse assessed as reduction in relative oxalate output at 10 uM measured at 24 hrs in the presence of hydroxyproline relative to control; type: cell-based; set-up: scale not given: the % may be the effect or the level left
Outline: (§1)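 Hoga1-/- mouse primary hepatocytes challenged with 10 mM hydroxyproline, inhibitor 10 μM; extracellular oxalate measured by colorimetric kit 24 and 48 h after dosing, given as ratio to oxalate without inhibitor; negative values are below detection limit; mean of three/four replicates ± SD.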

Hepatocyte [2] = assay: Inhibition of GO/LDHA in hyperoxaluric-primary hepatocyte isolated from Grhpr-knockdown PH2 C57BL/6 mouse assessed as reduction in relative oxalate output at 10 uM measured at 24 hrs in the presence of glycolate relative to control; type: cell-based; set-up: scale not given: the % may be the effect or the level left
Outline: (§2)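 Grhpr-/- mouse primary hepatocytes cultured with 10 mM glycolate, inhibitor at 10 μM; extracellular oxalate determined colorimetrically at 24 and 48 h post-treatment, expressed relative to untreated medium (RO); negative RO means below detection limit; three/four replicates, mean ± SD.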

[3] = Inhibition of GO/LDHA in hyperoxaluric-primary hepatocyte isolated from Agxt1 knockdown PH1 C57BL/6 mouse measured at 24 hrs in the presence of 5 mM glycolate; type: cell-based
Outline: (§3)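 Agxt1-/- hepatocytes with 5 mM glycolate; eight inhibitor concentrations per replicate; extracellular oxalate measured colorimetrically at 24 or 48 h; EC50 as mean of three/four replicates ± SD.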

Hepatocyte [4] = assay: Inhibition of GO/LDHA in hyperoxaluric-primary hepatocyte isolated from Grhpr-knockdown PH2 C57BL/6 mouse assessed as reduction in relative oxalate output at 10 uM measured at 48 hrs in the presence of glycolate relative to control; type: cell-based; set-up: scale not given: the % may be the effect or the level left; outline: as §2
[5] = Inhibition of GO/LDHA in hyperoxaluric-primary hepatocyte isolated from Grhpr-knockdown PH2 C57BL/6 mouse measured at 24 hrs in the presence of 10 mM glycolate; type: cell-based
Outline: (§4)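 Grhpr-/- hepatocytes with 10 mM glycolate; eight inhibitor concentrations per replicate; colorimetric extracellular oxalate at 24 or 48 h; EC50 as mean of three/four replicates ± SD.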

[6] = biological target: T1, 2-Hydroxyacid oxidase 1 (Mus musculus) (UniProt Q9WU19); assay: Non-competitive mixed inhibition of N-terminal His-tagged mouse recombinant glycolate oxidase expressed in Escherichia coli BL21 (DE3) cells assessed as decrease in Vmax with increase in apparent Km using glycolate as substrate upto 60 microM
T1 sequence (whole entry): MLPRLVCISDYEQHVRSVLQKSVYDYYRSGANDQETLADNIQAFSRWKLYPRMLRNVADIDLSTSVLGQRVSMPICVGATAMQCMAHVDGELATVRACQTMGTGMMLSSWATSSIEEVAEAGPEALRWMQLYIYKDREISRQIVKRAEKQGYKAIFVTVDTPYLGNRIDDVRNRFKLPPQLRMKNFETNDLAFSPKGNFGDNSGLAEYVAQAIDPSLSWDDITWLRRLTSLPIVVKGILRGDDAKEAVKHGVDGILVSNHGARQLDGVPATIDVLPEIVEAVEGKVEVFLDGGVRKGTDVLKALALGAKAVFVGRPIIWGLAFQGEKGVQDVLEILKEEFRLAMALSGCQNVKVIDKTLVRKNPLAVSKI

Hepatocyte [7] = assay: Inhibition of GO/LDHA in hyperoxaluric-primary hepatocyte isolated from Agxt1 knockdown PH1 C57BL/6 mouse assessed as reduction in extracellular oxalate concentration at 10 uM measured at 48 hrs in the presence of glycolate relative to control; type: cell-based; set-up: scale not given: the % may be the effect or the level left
Outline: (§5)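 Agxt1-/- mouse primary hepatocytes cultured with 5 mM glycolate, inhibitor at 10 μM; extracellular oxalate measured by colorimetric kit 24 and 48 h after inhibitor addition; relative oxalate = oxalate with inhibitor over oxalate without inhibitor; negative values mean below detection limit; mean of three/four replicates ± SD.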

[8] = biological target: T2, L-lactate dehydrogenase B chain (Homo sapiens, UniProt P07195); assay: Mixed inhibition of human recombinant LDHB assessed as inhibition constant using varying concentration of pyruvate as substrate preincubated for 10 mins followed by substrate addition and measured every 60 sec for 10 mins in the presence of NADH by fluorescence assay
T2 sequence (P07195 whole entry): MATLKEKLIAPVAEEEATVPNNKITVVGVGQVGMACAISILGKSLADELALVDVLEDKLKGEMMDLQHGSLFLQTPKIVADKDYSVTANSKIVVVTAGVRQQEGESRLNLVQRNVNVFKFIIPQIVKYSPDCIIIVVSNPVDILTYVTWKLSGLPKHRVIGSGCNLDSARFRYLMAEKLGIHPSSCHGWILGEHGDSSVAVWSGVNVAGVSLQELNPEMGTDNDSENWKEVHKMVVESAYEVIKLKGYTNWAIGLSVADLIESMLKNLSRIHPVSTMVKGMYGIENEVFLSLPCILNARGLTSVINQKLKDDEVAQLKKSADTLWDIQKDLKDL

[9] = Inhibition of GO/LDHA in hyperoxaluric-primary hepatocyte isolated from Grhpr-knockdown PH2 C57BL/6 mouse measured at 48 hrs in the presence of 10 mM glycolate; type: cell-based; outline: as §4
Hepatocyte [10] = assay: Cytotoxicity against hyperoxaluric-primary hepatocyte isolated from Grhpr-knockdown PH2 C57BL/6 mouse assessed as cell death at 10 uM by MTS assay; type: toxicity, cell-based; settings: hepatocytes, Grhpr-knockdown PH2 (primary hyperoxaluria type 2)
Outline: (§6)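 Primary hepatocytes from Agxt1-/- (PH1, 5 mM glycolate), Grhpr-/- (PH2, 10 mM glycolate) or Hoga1-/- (PH3, 10 mM hydroxyproline) mice, incubated with inhibitor at 10 μM; viability followed through the oxalate assay by MTS tetrazolium method.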

[11] = biological target: T2, L-lactate dehydrogenase B chain; assay: Non-competitive inhibition of human recombinant LDHB assessed as inhibition constant using varying concentration of pyruvate as substrate preincubated for 10 mins followed by substrate addition and measured every 60 sec for 10 mins in the presence of NADH by fluorescence assay
HEK293 = assay: Cytotoxicity against HEK293 cells assessed as reduction in cell viability upto 50 uM measured after 48 hrs by MTT assay; type: toxicity, cell-based; settings: human, hek293, 48 h
Hepatocyte [12] = assay: Cytotoxicity against hyperoxaluric-primary hepatocyte isolated from Agxt1-knockdown PH1 C57BL/6 mouse assessed as cell death at 10 uM by MTS assay; type: toxicity, cell-based; settings: hepatocytes, Agxt1-knockdown PH1, 10 µM; outline: as §6
[13] = biological target: T2, L-lactate dehydrogenase B chain; assay: Inhibition of human recombinant LDHB using pyruvate as substrate preincubated for 10 mins followed by substrate addition and measured every 60 sec for 10 mins in the presence of NADH by fluorescence assay
[14] = Inhibition of GO/LDHA in hyperoxaluric-primary hepatocyte isolated from Agxt1 knockdown PH1 C57BL/6 mouse measured at 48 hrs in the presence of 5 mM glycolate; type: cell-based; outline: as §3
Mus musculus = assay: In vivo inhibition of GO/LDHA in Agxt1 knockdown PH1 C57BL/6 mouse assessed as increase in urine glycolate level at 20 mg/kg, po administered for 5 days relative to control; type: functional, organism-based; settings: time 5.0 day
Outline: (§7)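 Ten male Agxt1-/- mice dosed orally at 20 mg/kg daily for 5 days; 24-h urine oxalate (creatinine-normalized) and glycolate compared with pre-treatment baseline; clinical signs of toxicity monitored; mean ± SE.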

Hepatocyte [15] = assay: Inhibition of GO/LDHA in hyperoxaluric-primary hepatocyte isolated from Agxt1 knockdown PH1 C57BL/6 mouse assessed as reduction in relative oxalate output at 10 uM measured at 24 hrs in the presence of glycolate relative to control; type: cell-based; set-up: scale not given: the % may be the effect or the level left; outline: as §5
[16] = Toxicity in Agxt1 knockdown PH1 C57BL/6 mouse assessed as clinical signs of toxicity at 20 mg/kg, po administered for 5 days; type: organism-based; settings: in vivo, pH 1, 20 mg/kg, 120 h, time 5 day; outline: as §7
Hepatocyte [17] = assay: Cytotoxicity against hyperoxaluric-primary hepatocyte isolated from Hoga1-knockdown PH3 C57BL/6 mouse assessed as cell death at 10 uM by MTS assay; type: toxicity, cell-based; settings: hepatocytes, Hoga1-knockdown PH3, 10 µM; outline: as §6
[18] = Inhibition of GO/LDHA in hyperoxaluric-primary hepatocyte isolated from Hoga1-knockdown PH3 C57BL/6 mouse measured at 24 hrs in the presence of hydroxyproline; type: cell-based
Outline: (§8)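 Hoga1-/- hepatocytes with 10 mM hydroxyproline; eight inhibitor concentrations per replicate; colorimetric extracellular oxalate at 24 or 48 h; EC50 as mean of three/four replicates ± SD.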

[19] = In vivo inhibition of GO/LDHA in Agxt1 knockdown PH1 C57BL/6 mouse assessed as decrease in urine oxalate level at 20 mg/kg, po administered for 5 days relative to control; type: functional; set-up: scale not given: the % may be the effect or the level left; settings: time 5 day
Outline: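 Agxt1-/- (PH1) mice, ten males, dosed orally at 20 mg/kg body weight once daily for 5 days. 24-h urine was collected, and oxalate was normalised to creatinine. Urine glycolate was also measured. Values are expressed as % of each animal's own basal pre-treatment excretion, which serves as the control, and are reported as mean ± SE.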

2-Hydroxyacid oxidase 1 [20] = biological target: T3, 2-Hydroxyacid oxidase 1 (Mus musculus, UniProt Q9WU19); assay: Non-competitive mixed inhibition of N-terminal His-tagged mouse recombinant glycolate oxidase expressed in Escherichia coli BL21 (DE3) cells assessed as inhibition constant using varying concentration of glycolate as substrate measured every 60 sec for 15 mins by Amplex red and horseradish peroxidase based fluorescence assay
T3 sequence (Q9WU19 whole entry): T1 sequence (whole entry)

2-Hydroxyacid oxidase 1 [21] = biological target: T3, 2-Hydroxyacid oxidase 1; assay: Inhibition of N-terminal His-tagged mouse recombinant glycolate oxidase expressed in Escherichia coli BL21 (DE3) cells using glycolate as substrate preincubated for 10 mins followed by substrate addition and measured after 10 mins by Amplex red and horseradish peroxidase based fluorescence assay
Hepatocyte [22] = assay: Inhibition of GO/LDHA in hyperoxaluric-primary hepatocyte isolated from Hoga1-knockdown PH3 C57BL/6 mouse assessed as reduction in relative oxalate output at 10 uM measured at 48 hrs in the presence of hydroxyproline relative to control; type: cell-based; set-up: scale not given: the % may be the effect or the level left; outline: as §1
[23] = Toxicity in Agxt1 knockdown PH1 C57BL/6 mouse assessed as tolerance at 20 mg/kg, po administered for 5 days; type: organism-based; settings: in vivo, pH 1, 20 mg/kg, 120 h, time 5 day; outline: as §7
[24] = Inhibition of GO/LDHA in hyperoxaluric-primary hepatocyte isolated from Hoga1-knockdown PH3 C57BL/6 mouse measured at 48 hrs in the presence of hydroxyproline; type: cell-based; outline: as §8

With `C#CCNCc1ccc(-c2ccc(O)c(C(=O)O)c2)o1.N` the Activity (Hepatocyte [1]) was 90%, the Activity (Hepatocyte [2]) was 90% and the EC50 [3] was 4 µM. For the same compound, the Activity (Hepatocyte [4]) was 70%, the EC50 [5] was 1.2 µM and the inhibition [6] was “Active”. The Activity (Hepatocyte [7]) was 70%, the Ki [8] was 2 µM and the EC50 [9] was 2.7 µM. For the same compound, the Activity (Hepatocyte [10]) was “Non-Toxic”, the Ki [11] was 5.1 µM and the Activity (HEK293) was “Non-Toxic”. For the same compound, the Activity (Hepatocyte [12]) was “Non-Toxic”, the IC50 [13] was 11.8 µM and the EC50 [14] was 3.8 µM. The Activity (Mus musculus) was “Active”, the Activity (Hepatocyte [15]) was 90% and the Activity [16] was “Non-Toxic”. For the same compound, the Activity (Hepatocyte [17]) was “Non-Toxic”, the EC50 [18] was 1.7 µM and the Activity [19] was 50%. The Ki (2-Hydroxyacid oxidase 1 [20]) was 10.5 µM, the IC50 (2-Hydroxyacid oxidase 1 [21]) was 8.1 µM and the Activity (Hepatocyte [22]) was 70%. The Activity [23] was “Non-Toxic” and the EC50 [24] was 1.9 µM.
